Experimental data collected from several papers.
Lines come from different studies, so protocols differ. pIC50: −log10 of the molar value.
BCHE: Cholinesterase (BCHE, Equus caballus, UniProt P81908)
SLC6A4: Sodium-dependent serotonin transporter (SLC6A4, Homo sapiens, UniProt P31645)

SMILES | target | assay | setting | pIC50
C#CCN(C)c1nc(NCCCC2CCN(Cc3ccccc3)CC2)c(C#N)cc1C#N | BCHE | enzyme activity, inhibitor, Ellman | – | 5.92
C[C@H](N)Cn1ncc2ccc3c(c21)CCCO3 | D(1A) dopamine receptor (DRD1, Homo sapiens, UniProt P21728) | ligand displacement, radioligand | – | 3.86
O=P(O)(O)Oc1cccc(OP(=O)(O)O)c1 | Signal transducer and activator of transcription 5A, SH2 (Homo sapiens, UniProt P42229) | ligand displacement, FP | – | 4.30
I/C=C/CN1CCN(CCc2ccc3c(c2)CCO3)CC1 | Sigma non-opioid intracellular receptor 1 (Sigmar1, Mus musculus, UniProt O55242) | ligand displacement, radioligand | cell membranes | 9.17
NC(N)=S | Urease (Canavalia ensiformis, UniProt P07374) | enzyme activity, inhibitor | – | 5.05
CCOc1ccc(C=NNC(=S)NCC(=O)c2ccc(Cl)cc2)cc1 | BCHE | enzyme activity, inhibitor, Ellman | – | 3.48
CC=C1[C@H]2C=C(C)C[C@]1(N)c1cc(C#N)c(=O)[nH]c1C2 | BCHE | enzyme activity, inhibitor, Ellman | – | 2.98
C[C@@H](O)[C@@H]1NC(=O)[C@H](CCCCN)NC(=O)[C@@H](Cc2c[nH]c3ccccc23)NC(=O)[C@H](Cc2ccc(O)cc2)NC(=O)[C@@H](NC(=O)[C@@H](Cc2ccccc2)NC(=O)CCC(C(=O)O)N2CCN(C(CCC(=O)O)C(=O)O)CCN(C(CCC(=O)O)C(=O)O)CC2)CSSC[C@@H](C(=O)N[C@H](CO)[C@@H](C)O)NC1=O (some centres unmarked) | Somatostatin receptor type 2 (Rattus norvegicus, UniProt P30680) | ligand displacement, radioligand | – | 6.90
CC=C1[C@H]2C=C(C)C[C@]1(N)c1cc(OC)c(=O)[nH]c1C2 | BCHE | enzyme activity, inhibitor, Ellman | – | 3.22
Clc1ccc2c(C3=CCN(CC[C@@H]4CNc5ccccc54)CC3)c[nH]c2c1 | SLC6A4 | ligand displacement, radioligand | cell membranes | 6.69
CC=C1[C@H]2C=C(C)C[C@]1(N)c1cc(I)c(=O)[nH]c1C2 | BCHE | enzyme activity, inhibitor, Ellman | – | 3.49
Clc1ccc2c(C3CCN(CCc4c[nH]c5ccccc45)CC3)c[nH]c2c1 | SLC6A4 | ligand displacement, radioligand | cell membranes | 8.68
CC=C1[C@H]2C=C(C)C[C@]1(N)c1cc(OCC)c(=O)[nH]c1C2 | BCHE | enzyme activity, inhibitor, Ellman | – | 3.60
COC(=O)[C@H](CCC(=O)Nc1cccc2c1ccn2Cc1cccc(C(N)=O)c1)NC(=O)OCc1ccccc1 | NAD-dependent protein deacetylase sirtuin-3, mitochondrial (SIRT3, Homo sapiens, UniProt Q9NTG7) | enzyme activity, inhibitor | – | 5.44
